According to ChEMBL document CHEMBL3271971, “Antineoplastic and biochemical properties of arylsulfonylhydrazones of 2-formylpyridine N-oxide” (J Med Chem, 1976):

Tests used:
[1] = tested on: Mus musculus; experiment: Effect on protein synthesis in tumor of CD-1 mouse allografted with mouse S180A cells assessed as [14C]-leucine incorporation at 40 mg/kg, ip pretreated for 1 hr followed by radiotracer-addition measured after 1 hr relative to control; format: functional; settings: route intraperitoneal
How it was run: (§1)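 Sarcoma 180 ascites cells implanted 6 days earlier. Mice received a single ip dose of 10–80 mg/kg, then 1 h later an ip tracer: 200 μg thymidine-3H, 200 μg uridine-3H or 125 μg DL-leucine-14C. Tracer was incorporated for 1 h. Specific activity of tumor-cell DNA, RNA or protein is expressed as % of untreated controls. Values are means of 4-16 mice, each analyzed separately.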

[2] = tested on: Mus musculus; experiment: Effect on DNA synthesis in tumor of CD-1 mouse allografted with mouse S180A cells assessed as [3H]-thymidine incorporation at 80 mg/kg, ip pretreated for 12 hrs followed by radiotracer-addition measured after 1 hr relative to control; format: functional; settings: route intraperitoneal
How it was run: (§2)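 Mice bearing 6-day Sarcoma 180 ascites implants received a single ip dose of 80 mg/kg. At the stated pretreatment time they were given ip tracer: 200 μg thymidine-3H, 200 μg uridine-3H or 125 μg DL-leucine-14C. After 1 h of incorporation, specific radioactivity of DNA, RNA or protein was read as % of control incorporation.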

[3] = tested on: Mus musculus; experiment: Effect on RNA synthesis in tumor of CD-1 mouse allografted with mouse S180A cells assessed as [3H]-uridine incorporation at 80 mg/kg, ip pretreated for 3 hrs followed by radiotracer-addition measured after 1 hr relative to control; format: functional; settings: route intraperitoneal; how it was run: as §2
[4] = Antineoplastic activity against mouse S180A cells allografted in CD-1 mouse assessed as average survival at maximum effective dose administered qd for 6 days relative to control; format: functional
How it was run: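 Sarcoma 180 ascites cells were transplanted from a donor mouse bearing a 7-day tumour. Each agent was tested at 10–60 mg/kg/day, once daily for six consecutive days, starting 24 h after transplantation, in groups of 5–10 mice. Pooled untreated controls totalled 40 mice. Mice surviving beyond 50 days were counted as 50-day survivors, and body-weight change over therapy served as the toxicity index.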

[5] = tested on: Mus musculus; experiment: Toxicity in CD-1 mouse allografted with mouse S180A cells assessed as change in body weight at 40 mg/kg administered qd for 6 days (reference value: 23.2%); format: organism-based; set-up: dose 40 mg/kg; settings: in vivo, 144 h
[6] = Antineoplastic activity against mouse S180A cells allografted in CD-1 mouse assessed as average survival at 40 mg/kg administered qd for 6 days (reference value: 12.9 +/- 1.2 days); format: functional
How it was run: (§3)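 Ascitic tumours were transplanted from an appropriate donor mouse carrying a 7-day tumour growth. Drug was given at 10–60 mg/kg/day for six consecutive days. Sensitivity was judged by prolongation of survival time relative to untreated tumour-bearing controls. Mice were weighed throughout, and percentage weight change from onset to end of therapy indicated toxicity.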

[7] = Antineoplastic activity against mouse S180A cells allografted in CD-1 mouse assessed as average survival at 60 mg/kg administered qd for 6 days (reference value: 12.9 +/- 1.2 days); format: functional; how it was run: as §3
[8] = Antineoplastic activity against mouse S180A cells allografted in CD-1 mouse assessed as mouse survival at 40 mg/kg administered qd for 6 days measured for 50 days relative to control; format: functional; how it was run: as §3
[9] = Antineoplastic activity against 1-formylisoquinoline thiosemicarbazone-resistant mouse S180A cells allografted in CD-1 mouse assessed as average survival at 40 mg/kg administered qd for 6 days (reference value: 14.4 +/- 0.9 days); format: functional; how it was run: as §3
[10] = Antineoplastic activity against 1-formylisoquinoline thiosemicarbazone-resistant mouse S180A cells allografted in CD-1 mouse assessed as average survival at 60 mg/kg administered qd for 6 days (reference value: 14.4 +/- 0.9 days); format: functional; how it was run: as §3
[11] = tested on: Mus musculus; experiment: Toxicity in BDF1 mouse allografted with mouse L1210 cells assessed as change in body weight at 20 mg/kg administered qd for 6 days (reference value: 13.6%); format: organism-based; set-up: dose 20 mg/kg; settings: in vivo, 144 h
How it was run: (§4)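 Ascitic tumors were transplanted from a donor mouse bearing a 7-day tumor. Daily doses were given for six consecutive days. Percentage body-weight change from onset to termination of therapy served as the index of drug toxicity.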

[12] = tested on: Mus musculus; experiment: Toxicity in BDF1 mouse allografted with mouse L1210 cells assessed as change in body weight at 60 mg/kg administered qd for 6 days (reference value: 13.6%); format: organism-based; set-up: dose 60 mg/kg; settings: in vivo, 144 h; how it was run: as §4
[13] = tested on: L1210; experiment: Antineoplastic activity against mouse L1210 cells allografted in BDF1 mouse assessed as average survival at 20 mg/kg administered qd for 6 days (reference value: 8.2 +/- 0.4 days); format: functional; how it was run: as §3
[14] = tested on: L1210; experiment: Antineoplastic activity against mouse L1210 cells allografted in BDF1 mouse assessed as average survival at 60 mg/kg administered qd for 6 days (reference value: 8.2 +/- 0.4 days); format: functional; how it was run: as §3
[15] = tested on: Mus musculus; experiment: Toxicity in CD-1 mouse allografted with mouse EAC cells assessed as change in body weight at 20 mg/kg administered qd for 6 days (reference value: 26.8%); format: organism-based, Ehrlich; set-up: dose 20 mg/kg; settings: in vivo, 144 h; how it was run: as §4
[16] = tested on: Ehrlich; experiment: Antineoplastic activity against mouse EAC cells allografted in CD-1 mouse assessed as average survival at 20 mg/kg administered qd for 6 days (reference value: 14.4 +/- 1.2 days); format: functional; how it was run: as §3
[17] = tested on: Ehrlich; experiment: Antineoplastic activity against mouse EAC cells allografted in CD-1 mouse assessed as average survival at 40 mg/kg administered qd for 6 days (reference value: 14.4 +/- 1.2 days); format: functional; how it was run: as §3
[18] = tested on: Ehrlich; experiment: Antineoplastic activity against mouse EAC cells allografted in CD-1 mouse assessed as average survival at 60 mg/kg administered qd for 6 days (reference value: 14.4 +/- 1.2 days); format: functional; how it was run: as §3
[19] = tested on: Ehrlich; experiment: Antineoplastic activity against mouse EAC cells allografted in CD-1 mouse assessed as mouse survival at 60 mg/kg administered qd for 6 days measured for 50 days relative to control; format: functional; how it was run: as §3
[20] = tested on: Mus musculus; experiment: Toxicity in C3H mouse allografted with mouse Hepa129 cells assessed as change in body weight at 20 mg/kg administered qd for 6 days (reference value: 13.5%); format: organism-based; set-up: dose 20 mg/kg; settings: in vivo, 144 h; how it was run: as §4
[21] = tested on: Mus musculus; experiment: Toxicity in C3H mouse allografted with mouse Hepa129 cells assessed as change in body weight at 40 mg/kg administered qd for 6 days (reference value: 13.5%); format: organism-based; set-up: dose 40 mg/kg; settings: in vivo, 144 h; how it was run: as §4
[22] = tested on: Mus musculus; experiment: Effect on DNA synthesis in tumor of CD-1 mouse allografted with mouse S180A cells assessed as [3H]-thymidine incorporation at 20 mg/kg, ip pretreated for 1 hr followed by radiotracer-addition measured after 1 hr relative to control; format: functional; settings: route intraperitoneal; how it was run: as §1
[23] = tested on: Mus musculus; experiment: Effect on DNA synthesis in tumor of CD-1 mouse allografted with mouse S180A cells assessed as [3H]-thymidine incorporation at 40 mg/kg, ip pretreated for 1 hr followed by radiotracer-addition measured after 1 hr relative to control; format: functional; settings: route intraperitoneal; how it was run: as §1
[24] = tested on: Mus musculus; experiment: Effect on DNA synthesis in tumor of CD-1 mouse allografted with mouse S180A cells assessed as [3H]-thymidine incorporation at 80 mg/kg, ip pretreated for 1 hr followed by radiotracer-addition measured after 1 hr relative to control; format: functional; settings: route intraperitoneal; how it was run: as §1
[25] = tested on: Mus musculus; experiment: Effect on RNA synthesis in tumor of CD-1 mouse allografted with mouse S180A cells assessed as [3H]-uridine incorporation at 10 mg/kg, ip pretreated for 1 hr followed by radiotracer-addition measured after 1 hr relative to control; format: functional; settings: route intraperitoneal; how it was run: as §1

Cc1ccc(S(=O)(=O)N/N=C/c2cccc[n+]2[O-])cc1
Activity [1]: 93% | Activity [2]: 57% | Activity [3]: 62% | T/C [4]: 307% | Activity [5]: -3.1% | Survival [6]: 36.3 days | Survival [7]: 38.4 days | survival at 40 mg/kg [8]: 20% | Survival [9]: 24.4 days | Survival [10]: 24.4 days | Activity [11]: 10.6% | Activity [12]: -5.8% | Survival [13]: 8.6 days | Survival [14]: 11.8 days | Activity [15]: 2.4% | Survival [16]: 34.6 days | Survival [17]: 47 days | Survival [18]: 40.8 days | survival at 60 mg/kg [19]: 40% | Activity [20]: 11% | Activity [21]: 2.3% | Activity [22]: 71% | Activity [23]: 67% | Activity [24]: 59% | Activity [25]: 74%
